In ChEMBL document CHEMBL1138555, “N-acylated and N,N'-diacylated imidazolidine-2-thione derivatives and N,N'-diacylated tetrahydropyrimidine-2(1H)-thione analogues: synthesis and antiproliferative activity” (Eur J Med Chem, 2009):

Test system: IGROV-1
Test: Growth inhibition of human IGROV1 cells after 48 hrs by sulforhodamine B assay
Format: functional
Details: IGROV-1, 48 h
How it was run: (§1)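 NCI screen panel. Five 10-fold concentrations from 10^-4 to 10^-8 M. Exposure for the last 48 h of a 72 h incubation. Growth estimated by sulforhodamine B protein assay. GI50 is the concentration giving 50% growth inhibition. Where that level was not reached or was exceeded, the value is given as above or below the highest or lowest concentration tested.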

Row | Compound | GI50 [µM]
1 | O=C(c1cc(Cl)cc(Cl)c1)N1CCN(C(=O)c2cc(Cl)cc(Cl)c2)C1=S | 15.3

Test system: LOX IMVI
Test: Growth inhibition of human LOXIMVI cells after 48 hrs by sulforhodamine B assay
Format: functional
Details: not given
How it was run: as §1

Row | Compound | GI50 [µM]
2 | O=C(c1cc(Cl)cc(Cl)c1)N1CCN(C(=O)c2cc(Cl)cc(Cl)c2)C1=S | 3

Test system: DU-145
Test: Growth inhibition of human DU145 cells after 48 hrs by sulforhodamine B assay
Format: functional
Details: DU-145, 48 h
How it was run: as §1

Row | Compound | GI50 [µM]
3 | O=C(c1cc(Cl)cc(Cl)c1)N1CCN(C(=O)c2cc(Cl)cc(Cl)c2)C1=S | 10.5

Test system: MDA-N
Test: Growth inhibition of human MDA-N cells after 48 hrs by sulforhodamine B assay
Format: functional
Details: not given
How it was run: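 NCI screen panel. Five 10-fold concentrations from 10^-4 to 10^-8 M. Exposure for the last 48 h of a 72 h incubation. Growth estimated by sulforhodamine B protein assay. Where that level was not reached or was exceeded, the value is given as above or below the highest or lowest concentration tested.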

Row | Compound | GI50 [µM]
4 | O=C(c1cc(Cl)cc(Cl)c1)N1CCN(C(=O)c2cc(Cl)cc(Cl)c2)C1=S | 13

Test system: M14
Test: Growth inhibition of human M14 cells after 48 hrs by sulforhodamine B assay
Format: functional
Details: M14, 48 h
How it was run: as §1

Row | Compound | GI50 [µM]
5 | O=C(c1cc(Cl)cc(Cl)c1)N1CCN(C(=O)c2cc(Cl)cc(Cl)c2)C1=S | 11.9

Test system: HT-29
Test: Growth inhibition of human HT-29 cells after 48 hrs by sulforhodamine B assay
Format: functional
Details: HT-29, 48 h
How it was run: as §1

Row | Compound | GI50 [µM]
6 | O=C(c1cc(Cl)cc(Cl)c1)N1CCN(C(=O)c2cc(Cl)cc(Cl)c2)C1=S | 22.2

Test system: NCI-H23
Test: Growth inhibition of human NCI-H23 cells after 48 hrs by sulforhodamine B assay
Format: functional
Details: NCI-H23, 48 h
How it was run: as §1

Row | Compound | GI50 [µM]
7 | O=C(c1cc(Cl)cc(Cl)c1)N1CCN(C(=O)c2cc(Cl)cc(Cl)c2)C1=S | 14.8

Test system: CAKI-1
Test: Growth inhibition of human Caki1 cells after 48 hrs by sulforhodamine B assay
Format: functional
Details: CAKI-1, 48 h
How it was run: as §1

Row | Compound | GI50 [µM]
8 | O=C(c1cc(Cl)cc(Cl)c1)N1CCN(C(=O)c2cc(Cl)cc(Cl)c2)C1=S | 9.7

Test system: EKVX
Test: Growth inhibition of human EKVX cells after 48 hrs by sulforhodamine B assay
Format: functional
Details: not given
How it was run: as §1

Row | Compound | GI50 [µM]
9 | O=C(c1cc(Cl)cc(Cl)c1)N1CCN(C(=O)c2cc(Cl)cc(Cl)c2)C1=S | 17.6

Test system: KM12
Test: Growth inhibition of human KM12 cells after 48 hrs by sulforhodamine B assay
Format: functional
Details: KM12, 48 h
How it was run: as §1

Row | Compound | GI50 [µM]
10 | O=C(c1cc(Cl)cc(Cl)c1)N1CCN(C(=O)c2cc(Cl)cc(Cl)c2)C1=S | 10.1

Test system: MDA-MB-435
Test: Growth inhibition of human MDA-MB-435 cells after 48 hrs by sulforhodamine B assay
Format: functional
Details: MDA-MB-435, 48 h
How it was run: as §1

Row | Compound | GI50 [µM]
11 | O=C(c1cc(Cl)cc(Cl)c1)N1CCN(C(=O)c2cc(Cl)cc(Cl)c2)C1=S | 9

Test system: SF-539
Test: Growth inhibition of human SF539 cells after 48 hrs by sulforhodamine B assay
Format: functional
Details: SF-539, 48 h
How it was run: as §1

Row | Compound | GI50 [µM]
12 | O=C(c1cc(Cl)cc(Cl)c1)N1CCN(C(=O)c2cc(Cl)cc(Cl)c2)C1=S | 12.8

Test system: NCI-H522
Test: Growth inhibition of human NCI-H522 cells after 48 hrs by sulforhodamine B assay
Format: functional
Details: NCI-H522, 48 h
How it was run: as §1

Row | Compound | GI50 [µM]
13 | O=C(c1cc(Cl)cc(Cl)c1)N1CCN(C(=O)c2cc(Cl)cc(Cl)c2)C1=S | 3.7

Test system: A549
Test: Growth inhibition of human A549 cells after 48 hrs by sulforhodamine B assay
Format: functional
Details: A549, 48 h
How it was run: as §1

Row | Compound | GI50 [µM]
14 | O=C(c1cc(Cl)cc(Cl)c1)N1CCN(C(=O)c2cc(Cl)cc(Cl)c2)C1=S | 18.4

Test system: UO-31
Test: Growth inhibition of human UO31 cells after 48 hrs by sulforhodamine B assay
Format: functional
Details: UO-31, 48 h
How it was run: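 NCI in vitro panel screen. Compounds tested at five 10-fold dilutions, 10^-4 to 10^-8 M. Cells in 96-well plates were exposed for the last 48 h of a 72 h incubation. Viability/growth was read by sulforhodamine B protein assay. GI50 is the concentration giving 50% growth inhibition. Values beyond the tested range are reported as greater or less than the maximum or minimum concentration.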

Row | Compound | GI50 [µM]
15 | O=C(c1cc(Cl)cc(Cl)c1)N1CCN(C(=O)c2cc(Cl)cc(Cl)c2)C1=S | 2.3

Test system: HOP-62
Test: Growth inhibition of human HOP62 cells after 48 hrs by sulforhodamine B assay
Format: functional
Details: HOP-62, 48 h
How it was run: as §1

Row | Compound | GI50 [µM]
16 | O=C(c1cc(Cl)cc(Cl)c1)N1CCN(C(=O)c2cc(Cl)cc(Cl)c2)C1=S | 14.3

Test system: OVCAR-4
Test: Growth inhibition of human OVCAR4 cells after 48 hrs by sulforhodamine B assay
Format: functional
Details: OVCAR-4, 48 h
How it was run: as §1

Row | Compound | GI50 [µM]
17 | O=C(c1cc(Cl)cc(Cl)c1)N1CCN(C(=O)c2cc(Cl)cc(Cl)c2)C1=S | 18

Test system: NCI-H322M
Test: Growth inhibition of human NCI-H322M cells after 48 hrs by sulforhodamine B assay
Format: functional
Details: not given
How it was run: as §1

Row | Compound | GI50 [µM]
18 | O=C(c1cc(Cl)cc(Cl)c1)N1CCN(C(=O)c2cc(Cl)cc(Cl)c2)C1=S | 16.8

Test system: NCI/ADR-RES
Test: Growth inhibition of human NCI/ADR-RES cells after 48 hrs by sulforhodamine B assay
Format: functional
Details: not given
How it was run: as §1

Row | Compound | GI50 [µM]
19 | O=C(c1cc(Cl)cc(Cl)c1)N1CCN(C(=O)c2cc(Cl)cc(Cl)c2)C1=S | 31.7

Test system: MT4
Test: Antiproliferative activity against human MT4 cells assessed as reduction of growth by MTT assay
Format: functional, cell-based
Details: not given
How it was run: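 MT-4 lymphoblastoid T cells (ATCC) in RPMI 1640 with 10% FCS, penicillin/streptomycin, checked for mycoplasma. 1 × 10⁴ mock-infected cells per well with serial dilutions from a 100 mM DMSO stock. Incubated 4 days at 37 °C, viable cells counted by MTT. IC50 versus untreated controls by linear regression. Mean of three separate experiments.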

Row | Compound | IC50 [µM]
20 | O=C(c1cc(Cl)cc(Cl)c1)N1CCN(C(=O)c2cc(Cl)cc(Cl)c2)C1=S | 13
